Experimental data collected from several papers.
Protocols differ between the studies behind these lines.
Observed: enzyme activity
Mode: inhibitor
PIK3CA: Phosphatidylinositol 4,5-bisphosphate 3-kinase catalytic subunit alpha isoform (PIK3CA, Homo sapiens, UniProt P42336)
KDR: Vascular endothelial growth factor receptor 2 (KDR, Homo sapiens, UniProt P35968)
PIK3CB: Phosphatidylinositol 4,5-bisphosphate 3-kinase catalytic subunit beta isoform (PIK3CB, Homo sapiens, UniProt P42338)

| SMILES | target | test | IC50 [µM] |
| --- | --- | --- | --- |
| CN(C)C(=O)c1cc2cnc(Nc3ccc4c(=O)cc(N5CCNCC5)oc4c3)nc2n1C1CCCC1 | PIK3CA | radiometric | > 10 |
| COc1ccc(Nc2nc(Nc3ccc4ncccc4c3)nc(N3CCOCC3)n2)cc1 | PIK3CA | ADP detection | 1.29 |
| O=[N+]([O-])c1cc(Br)c(O)c(C=NNc2ccccc2)c1 | KDR | ATP luminescence | 5.4 |
| O=C1C(=Nc2ccc(Cl)cc2)c2ccccc2N1Cc1ccc([N+](=O)[O-])cc1 | PIK3CB | ADP detection | 0.00773 |
| CN(C)C(=O)c1cc2cnc(Nc3cc(C(F)(F)F)c(-c4ccc5c(=O)cc(N6CCOCC6)oc5c4)cn3)nc2n1C1CCCC1 | PIK3CA | radiometric | > 10 |
| O=[N+]([O-])c1cc(I)c(O)c(C=NNc2ccc(Br)cc2)c1 | KDR | ATP luminescence | 6.52 |
| O=C(CCc1ccc(Cl)cc1)N1C(=O)C(=Nc2ccc(Cl)cc2Br)c2ccccc21 | PIK3CB | ADP detection | 0.81 |
| CC(=O)OC[C@H]1O[C@@H]([S-])[C@H](OC(C)=O)[C@@H](OC(C)=O)[C@@H]1OC(C)=O.CCP(CC)CC.[Au+] | Thioredoxin reductase 1, cytoplasmic (TXNRD1, Homo sapiens, UniProt Q16881) | absorbance | 0.397 |
| O=[N+]([O-])c1cc(Br)c(O)c(C=NNc2ccc(C(F)(F)F)cc2)c1 | KDR | ATP luminescence | 8.95 |
| CC(C)C[C@H](NC(=O)[C@@H](NC(=O)N[C@@H](Cc1ccccc1)C(=O)O)[C@@H]1CCN=C(N)N1)C(=O)N[C@H](C=O)Cc1ccccc1 | Cathepsin G (CTSG, Homo sapiens, UniProt P08311) |  | 4.19 |
| O=C1C(=Nc2ccccc2I)c2ccccc2N1Cc1ccc(Br)cc1 | PIK3CA | ADP detection | 0.298 |
| COc1ccc(-c2cc(=O)c3c(O)cc(O[C@@H]4O[C@H](CO[C@@H]5O[C@@H](C)[C@H](O)[C@@H](O)[C@H]5O)[C@@H](O)[C@H](O)[C@H]4O)cc3o2)cc1O | KDR | TR-FRET | 32.7 |
| Cc1cccc(N=C2C(=O)N(Cc3ccccc3)c3ccccc32)c1 | PIK3CA | ADP detection | 0.00864 |
| O=[N+]([O-])c1cc(I)c(O)c(C=NNc2ccc(Cl)cc2)c1 | KDR | ATP luminescence | 7.83 |
| O=C1C(=Nc2ccc(Cl)cc2)c2ccccc2N1Cc1cccc(Cl)c1 | PIK3CA | ADP detection | 0.322 |
| CN(C)C(=O)c1cc2cnc(Nc3ccc(-c4cccc5c(=O)cc(N6CCOCC6)oc45)cn3)nc2n1C1CCCC1 | PIK3CA | radiometric | > 10 |
| O=C1C(=Nc2ccccc2Br)c2ccccc2N1Cc1ccccc1 | PIK3CB | ADP detection | 0.0166 |
| Cc1c(N2CCOCC2)oc2c(-c3ccc(Nc4ncc5cc(C(=O)N(C)C)n(C6CCCC6)c5n4)cc3F)cccc2c1=O | PIK3CA | radiometric | > 10 |
| CCc1ccc(N=C2C(=O)N(Cc3ccccc3)c3ccccc32)cc1 | PIK3CB | ADP detection | 0.0221 |
| CN(C)C(=O)c1cc2cnc(Nc3ccc(-c4ccc5c(=O)cc(N6CCNCC6)oc5c4)cc3)nc2n1C1CCCC1 | PIK3CA | radiometric | > 10 |
| Cc1ccc(CN2C(=O)C(=Nc3cccc(Cl)c3)c3ccccc32)cc1 | PIK3CA | ADP detection | 0.0276 |
| COc1ccc(-c2cc(=O)c3cccc(Nc4ncc5cc(C(=O)N(C)C)n(C6CCCC6)c5n4)c3o2)cc1 | PIK3CA | radiometric | > 10 |
| O=C(O)[C@H]1O[C@@H](Oc2cc3oc(-c4ccc(O)cc4)cc(=O)c3c(O)c2O)[C@H](O)[C@@H](O)[C@@H]1O | KDR | TR-FRET | 8.35 |
| O=[N+]([O-])c1cc(I)c(O)c(C=NNc2ccccc2)c1 | KDR | ATP luminescence | 4.97 |
| COc1ccc(-c2cc(=O)c3ccc(Nc4ncc5cc(C(=O)N(C)C)n(C6CCCC6)c5n4)cc3o2)cc1 | PIK3CA | radiometric | > 10 |
| O=[N+]([O-])c1ccc(O)c(C=NNc2ccc(Br)cc2)c1 | KDR | ATP luminescence | 12.6 |
| CN(C)C(=O)c1cc2cnc(Nc3cc(C(=O)O)cc(-c4cccc5c(=O)cc(N6CCOCC6)oc45)c3)nc2n1C1CCCC1 | PIK3CA | radiometric | 1.59 |
